Source: PubChem
hDAT+cocaine: changed hDAT dopamine uptake under cocaine IC80, either direction, primary screen, cocaine antagonist project, cell-based, LLC-PK1 hDAT, [14C]-dopamine uptake, MLSMR | Sodium-dependent dopamine transporter (Homo sapiens), Q01959 | LLC-PK1 hDAT cells, [14C]-dopamine uptake with cocaine IC80; actives deviate in either direction | B-score at 10 µM | 110,000 compounds, 1.3% hits;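 active means Z score or B-score, a plate-position-corrected score, falls beyond the plate's 99.7% confidence bounds, in either direction; inactive means both scores lie inside the 99.7% bounds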;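 further: scored against the spread of the other compound wells on the same plate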
M1 agonist: M1 muscarinic receptor agonists, primary screen, CHO-M1 cells, Fluo-4 calcium, agonist mode | Fluo-4 calcium fluorescence; active compounds read high | 64,000 compounds, 3% hits | Muscarinic acetylcholine receptor M1 | AID 626, 2007 | B-score at 10 µM;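 active means fluorescence rise, raw or as B-score row- and column-corrected plate score, outside the 99.7% band of its plate's samples, either direction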
HEK293 NFkB inh: inhibitors of PMA/ionomycin-induced NF-kB reporter, primary screen, antigen receptor NF-kB inhibitor project, cell-based, HEK-293 luciferase reporter, luminescence. HEK-293 NF-kB luciferase reporter. inhibition, % at 3 µM. 62,000 compounds, 0.21% hits. AID 465, 2006;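 active means inhibition above the mean of all tested compounds plus 3 SD, cut at about 40% in these data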;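 further: 0% = stimulated DMSO wells and 100% = 10 µM reference inhibitor 5653914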
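Timing: 1 h pretreatment, 16 h stimulation, 37 °C; system: HEK-293 cells with stable firefly luciferase reporter driven by four HIV NF-kB elements; doses: 3 µM once, 0.30% DMSO; measured by: luciferase luminescence; control set: DMSO and 10 µM reference inhibitor; repeats: single test; reagent: PMA plus ionomycin mix as NF-kB-activating stimulus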
M1 antagonist: antagonists of rat M1 muscarinic receptor | CHO-M1 cells, Fluo-4 calcium, ACh EC80 antagonist mode; active compounds read low | B-score at 10 µM | 64,000 compounds, 3.4% hits | AID 628, 2007;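 active means calcium fluorescence response, raw or row-and-column corrected B-score, differing from the plate sample mean either way at a set confidence level, mostly lower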
D1 mod: D1 CRE-luciferase signal change, two-sided – cell-based, HEK293 D1, dopamine EC30, D1 allosteric modulator project, primary screen; D(1A) dopamine receptor (Homo sapiens), P21728; dopamine EC30 potentiation; actives deviate in either direction; B-score at 10 µM; 58,000 compounds, 5.9% hits;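 active means luminescence count or its row- and column-corrected plate score outside the 99.7% band of the plate's sample wells, on either side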
Target sequence (P21728 whole entry, looked up): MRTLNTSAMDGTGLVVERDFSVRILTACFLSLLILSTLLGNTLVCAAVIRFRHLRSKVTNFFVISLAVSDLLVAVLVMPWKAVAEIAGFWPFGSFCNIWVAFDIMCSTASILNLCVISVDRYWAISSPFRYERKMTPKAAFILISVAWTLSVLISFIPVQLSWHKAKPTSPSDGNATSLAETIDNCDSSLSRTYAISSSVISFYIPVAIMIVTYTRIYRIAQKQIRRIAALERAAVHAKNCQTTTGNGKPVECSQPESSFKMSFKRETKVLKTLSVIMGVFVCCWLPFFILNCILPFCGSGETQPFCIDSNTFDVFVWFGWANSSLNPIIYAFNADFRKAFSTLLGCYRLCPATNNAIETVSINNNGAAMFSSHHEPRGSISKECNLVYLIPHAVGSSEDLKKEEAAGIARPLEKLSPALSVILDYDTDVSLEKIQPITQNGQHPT
Jurkat viability: cytotoxicity toward Jurkat T cells, primary screen, cytotoxicity control, cell-based, Jurkat E6.1, 60K MLSMR library | AID 463, 2006 | Jurkat E6.1 viability, ATP luminescence, 48 h | 56,000 compounds, 1.2% hits | inhibition, % at 4 µM;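 active means inhibition above the mean inhibition of all tested compounds plus 3 SD, cut at about 28% in these data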
An asterisk follows results filed as active. The list is not random: actives were taken first. Their share in the collection is about 7.6%.

Results for CNC(=O)COC(=O)c1cc2c(C)nn(-c3ccc(F)cc3)c2s1 ?
hDAT+cocaine: 0.42

Results for COc1ccc(N2C(=O)C(Cl)=C(NCc3ccccc3)C2=O)cc1 ?
hDAT+cocaine: 0.45

What do the screens show for `Cc1nc(N)sc1-c1csc(Nc2ccccn2)n1`?
hDAT+cocaine: 4.6*; M1 agonist: -0.37; HEK293 NFkB inh: -2; M1 antagonist: -1; D1 mod: -6*; Jurkat viability: -1

What do the screens show for `O=C(O)C(c1ccccc1)C1(O)CCCC1` (stereo not drawn)?
hDAT+cocaine: 1.7*; M1 agonist: 0.068; HEK293 NFkB inh: 18; M1 antagonist: 0.32; Jurkat viability: -3

What do the screens show for `C=CS(=O)(=O)c1ccc(Oc2ccc(S(=O)(=O)C=C)cc2)cc1`?
M1 agonist: -1.1; HEK293 NFkB inh: 81*; M1 antagonist: 0.51; D1 mod: -4.8*; Jurkat viability: 100*

Results for C=C(C)Cn1c(CCCNC(=O)C(C)(C)C)nc2ccccc21 ?
hDAT+cocaine: -9.3*; M1 agonist: -0.015; HEK293 NFkB inh: 14; M1 antagonist: 1; D1 mod: -0.34

Results for Cc1ccc(OCCn2cc(/C(N)=N/O)c3ccccc32)cc1C ?
hDAT+cocaine: 0.11; M1 agonist: -0.02; HEK293 NFkB inh: 11; M1 antagonist: 1.3; D1 mod: -3.1*; Jurkat viability: 10

Results for Cc1cc(F)c(F)c(C(=O)N2CCOCC2)c1 ?
hDAT+cocaine: -0.57

What do the screens show for `Cc1cc(C)c2ccc(N)nc2c1O`?
hDAT+cocaine: 1.4; M1 agonist: 0.32; HEK293 NFkB inh: 12; M1 antagonist: -0.035; D1 mod: -0.46; Jurkat viability: 44*

How did O=C(Nc1ccccc1)N1CCN(Cc2ccc3c(c2)OCO3)CC1 do in these assays?
hDAT+cocaine: 0.6; M1 agonist: 0.017; HEK293 NFkB inh: 16; M1 antagonist: -0.0078; D1 mod: -0.43; Jurkat viability: 2

Results for CCOc1ccc(NC(=O)N2CCC(n3c(=O)[nH]c4ccccc43)CC2)cc1 ?
hDAT+cocaine: 2.8*; M1 agonist: 1.6; HEK293 NFkB inh: 4; M1 antagonist: -0.078; Jurkat viability: 0

Results for Clc1ccc(-n2ncc3c(N4CCCCCC4)ncnc32)cc1 ?
hDAT+cocaine: -0.046; M1 agonist: -0.025; HEK293 NFkB inh: 48*; M1 antagonist: 0.36; D1 mod: -8.6*; Jurkat viability: 4

What do the screens show for `C/C(N)=C(/C#N)C(=O)CSc1nnc(-c2ccccc2Br)o1`?
hDAT+cocaine: -0.013

How did Nc1nonc1C(=O)NCCNCc1ccccc1 do in these assays?
hDAT+cocaine: -0.014

How did Cc1nc(NC(=O)c2cc3c(s2)CCCCC3)sc1C(=O)N(C)C do in these assays?
hDAT+cocaine: 2.3*; M1 agonist: 1.4; HEK293 NFkB inh: -19; M1 antagonist: -0.064; D1 mod: -0.47; Jurkat viability: -2

How did CC(CCc1ccccc1)NC(=O)c1ccccc1 (stereo not drawn) do in these assays?
hDAT+cocaine: -0.17

What do the screens show for `COc1ccc(NC(=O)Nc2ccc(N(C)C)cc2)cc1`?
hDAT+cocaine: -0.33; M1 agonist: 0.1; HEK293 NFkB inh: -14; M1 antagonist: -0.62; D1 mod: -1.4; Jurkat viability: -1

How did COc1cc(C2/C(=C(\O)c3cc(C)ccc3C)C(=O)C(=O)N2CCN(C)C)ccc1O (stereo not drawn) do in these assays?
hDAT+cocaine: -0.65; M1 agonist: 0.99; HEK293 NFkB inh: 14; M1 antagonist: 0.42

How did CN1C(=O)CSc2ccc(NC(=O)N3CCN(c4ccccn4)CC3)cc21 do in these assays?
M1 agonist: -1.1; HEK293 NFkB inh: 7; M1 antagonist: -0.76; D1 mod: -1.4; Jurkat viability: 4

What do the screens show for `COc1ccc(-c2nnc(N(C)C(=O)c3cccnc3)s2)cc1`?
hDAT+cocaine: 0.92; M1 agonist: -0.57; HEK293 NFkB inh: -10; M1 antagonist: -0.0053; D1 mod: -0.024; Jurkat viability: 10

What do the screens show for `CC(=O)N(CCP(=O)(c1ccccc1)c1ccccc1)Cc1ccco1`?
hDAT+cocaine: -0.12; M1 agonist: -0.77; HEK293 NFkB inh: 15; M1 antagonist: 0.083; D1 mod: -0.085; Jurkat viability: 3

Results for S=C(Nc1ccccc1)Nc1cc(Cl)ccc1Oc1ccccc1 ?
hDAT+cocaine: 1.1

What do the screens show for `CN1C(=S)SC(/[N+]([O-])=C\c2ccc(Cl)cc2)C1(C)C` (stereo not drawn)?
hDAT+cocaine: -0.3

What do the screens show for `NC(=O)c1oc2ccccc2c1NC(=O)CN1CCCCC1`?
hDAT+cocaine: 0.61; M1 agonist: 0.13; HEK293 NFkB inh: 19; M1 antagonist: 0.17; D1 mod: -0.54; Jurkat viability: 4

How did COCCn1c(C)cc(C(=O)CSc2nnc(C)s2)c1C do in these assays?
hDAT+cocaine: -0.74; M1 agonist: 0.27; HEK293 NFkB inh: 46*; M1 antagonist: -0.11; D1 mod: -7.8*; Jurkat viability: -1

What do the screens show for `CCCOc1ccc(C(O)(CCC)CCN2CCCCC2)cc1` (stereo not drawn)?
hDAT+cocaine: -0.037

How did O=C(Nc1nc2ccccc2[nH]1)C1CCCO1 (stereo not drawn) do in these assays?
hDAT+cocaine: -0.98; M1 agonist: 0.023; HEK293 NFkB inh: 1; M1 antagonist: -1; D1 mod: -0.014; Jurkat viability: 4

What do the screens show for `Cc1cc(C)cc(NC2=NC3(CCCCC3)N=C(N)N2)c1`?
hDAT+cocaine: 0.092; M1 agonist: -0.057; HEK293 NFkB inh: -4; M1 antagonist: -0.19; D1 mod: -5.3*; Jurkat viability: 66*

How did COc1cccc(/C=N/n2c(SC)nnc2-c2ccccc2)c1O do in these assays?
hDAT+cocaine: -0.18; M1 agonist: 7.2*; HEK293 NFkB inh: 7; M1 antagonist: -1; D1 mod: -2.3; Jurkat viability: 68*

What do the screens show for `CCn1c(SC)nc2c(c1=O)SC(C)C2` (stereo not drawn)?
hDAT+cocaine: -0.93; M1 agonist: 0.16; HEK293 NFkB inh: 11; M1 antagonist: -0.11; D1 mod: 2.2; Jurkat viability: -3
